Screens (PubChem BioAssay)
MEKK2mut PB1 HTS = signal of MEK5 binding to mutant human MEKK2 PB1 domain; bead flow cytometry, Alexa488-MEK5 binding to MEKK2 mutant; percent response, % at 10 µM; 0.35% of 290,000 active; AID 1530; in the data active = percent response above about 24%, passing the limit was not always enough
MEKK2 WT-MEK5 = raises or lowers MEK5 binding to wildtype human MEKK2 PB1 domain. AID 1531. 1.1% of 290,000 active. binding response (% of control), % at 10 µM. Q9Y2U5. bead flow cytometry, Alexa488-MEK5 binding to MEKK2 WT; actives lie on both sides; in the data active = binding response below about 67% or above about 130%
UBC13 inh = human UBC13 polyubiquitination inhibition. inhibition, % at 20 µM. 0.47% of 330,000 active. UBC13 polyubiquitin chain formation, TR-FRET. AID 485273; in the data active = inhibition above about 45%, passing the limit was not always enough
Apaf1 inhib = blocks human Apaf-1 apoptosome activity; reconstituted apoptosome caspase-3 activity, DEVD-Rh110 fluorescence; inhibition, % at 20 µM; 0.71% of 330,000 active; active = inhibition of at least 40% at 20 µM
Target sequence (O14727 whole entry, looked up): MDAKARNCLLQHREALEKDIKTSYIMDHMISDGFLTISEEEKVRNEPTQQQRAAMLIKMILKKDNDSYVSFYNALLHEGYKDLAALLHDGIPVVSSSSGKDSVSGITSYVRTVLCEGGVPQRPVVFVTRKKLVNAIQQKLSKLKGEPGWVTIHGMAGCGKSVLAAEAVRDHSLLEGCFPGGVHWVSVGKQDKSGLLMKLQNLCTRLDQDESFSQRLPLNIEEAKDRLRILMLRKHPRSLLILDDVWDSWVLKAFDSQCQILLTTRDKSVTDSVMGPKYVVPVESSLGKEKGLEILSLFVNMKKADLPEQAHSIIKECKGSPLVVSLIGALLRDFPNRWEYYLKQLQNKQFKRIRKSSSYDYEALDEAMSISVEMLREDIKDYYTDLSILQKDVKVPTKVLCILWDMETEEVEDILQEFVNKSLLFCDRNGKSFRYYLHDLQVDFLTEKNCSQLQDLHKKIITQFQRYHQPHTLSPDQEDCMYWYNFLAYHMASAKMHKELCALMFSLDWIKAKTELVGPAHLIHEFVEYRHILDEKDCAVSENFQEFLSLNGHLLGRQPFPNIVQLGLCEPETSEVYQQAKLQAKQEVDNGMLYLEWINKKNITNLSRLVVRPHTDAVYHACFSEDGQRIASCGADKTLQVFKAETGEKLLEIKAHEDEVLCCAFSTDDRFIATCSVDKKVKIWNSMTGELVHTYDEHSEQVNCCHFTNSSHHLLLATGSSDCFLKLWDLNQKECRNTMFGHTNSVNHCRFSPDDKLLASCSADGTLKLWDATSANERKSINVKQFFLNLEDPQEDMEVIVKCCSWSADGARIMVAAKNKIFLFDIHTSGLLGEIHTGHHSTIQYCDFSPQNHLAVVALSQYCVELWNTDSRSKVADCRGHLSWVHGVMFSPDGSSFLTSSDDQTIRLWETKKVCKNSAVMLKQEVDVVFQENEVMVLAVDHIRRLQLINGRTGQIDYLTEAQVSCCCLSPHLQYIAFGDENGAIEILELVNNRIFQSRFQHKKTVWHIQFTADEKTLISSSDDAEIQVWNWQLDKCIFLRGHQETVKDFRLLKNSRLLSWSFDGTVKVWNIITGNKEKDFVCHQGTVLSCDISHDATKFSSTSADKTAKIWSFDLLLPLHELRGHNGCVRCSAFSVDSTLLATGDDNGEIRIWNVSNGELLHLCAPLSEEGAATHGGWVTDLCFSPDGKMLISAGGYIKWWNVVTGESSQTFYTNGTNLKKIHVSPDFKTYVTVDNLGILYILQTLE
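Material: cell-free apoptosome with Apaf-1, procaspase-3 and caspase-9; Buffer or medium: Hepes pH 7.5 with detergent and BSA; Reagent: cytochrome c trigger plus (Z-DEVD)2-Rh110 caspase-3 substrate; Times: compound with Apaf-1, dATP, procaspase-3 30 min, then 50 min reaction, room temperature; Technique: Rh110 fluorescence intensity.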
PREPL inh = human PREPL enzyme inhibition. Q4J6C6. recombinant PREPL, fluorescence polarization activity-based probe. inhibition, % at 5.96 µM. 0.68% of 320,000 active. AID 2751; in the data active = inhibition above about 43%
MEKK3 PB1 HTS = raises or lowers MEK5 binding to the human MEKK3 PB1 domain | bead-based flow cytometry, Alexa488-MEK5 binding to MEKK3; actives lie on both sides; 0 = blocked by unlabeled MEK5, 100 = vehicle | binding response (% of control), % at 10 µM | 1.4% of 290,000 active | AID 1529;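 active = binding response more than 3 SD above or below the average of its plate-row segment, actives on both sides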;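 also: Alexa488 bead fluorescence after subtracting the streptavidin-only scavenger bead signal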
MEKK2wt confirm = raises or lowers MEK5 binding to wildtype human MEKK2, retest; binding response (% of control), % at 10 µM; bead flow cytometry, Alexa488-MEK5 binding to MEKK2 WT; actives lie on both sides; 2.4% of 5,900 active; shares compounds with MEKK3 PB1 HTS; in the data active = binding response below about 16% or above about 210%; inactive = in between
MEKK2mut confirm = signal of MEK5 binding to mutant human MEKK2, retest; shares compounds with MEKK3 PB1 HTS; AID 1893; 2% of 5,900 active; percent response, % at 10 µM; bead flow cytometry, Alexa488-MEK5 binding to MEKK2 mutant; in the data active = percent response mostly above about 71%, no sharp cut-off; inactive = mostly below about 38%;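 also: higher means compound restores mutant binding toward wildtype level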
MEKK3 confirm = MEKK3-MEK5 PB1 inhibition, single concentration confirmation. shares compounds with MEKK3 PB1 HTS. bead flow cytometry, Alexa488-MEK5 binding to MEKK3; stronger effect = lower value. binding response (% of control), % at 10 µM. 1.8% of 5,900 active;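 active = binding response below 72% of control, or above a set upper limit, though filed actives all read lower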
Large screens that a line does not name were inactive (follow-up assays come after a bar, where shown); [ ] = dose if it differs, or a comment. In the library only some 3.1% were active in any assay of this set; here they are far more common.

COc1ccc(/C=C2/Sc3ccc(C(=O)NCCCN4CCOCC4)cc3NC2=O)cc1OC	none
C=CCNC(=O)c1c(Cl)nc(C)c([N+](=O)[O-])c1C	MEKK3 PB1 HTS 155 | MEKK2wt confirm inactive | MEKK2mut confirm inactive | MEKK3 confirm inactive
COc1ccc(-c2oc3ncnc(NCCCN4CCOCC4)c3c2-c2ccc(OC)cc2)cc1	MEKK2 WT-MEK5 138.0 | MEKK2wt confirm inactive | MEKK2mut confirm inactive | MEKK3 confirm inactive
C/C(=N/NC(=O)c1sc(NS(=O)(=O)c2ccccc2)nc1C)c1ccccc1	none
Cc1nn(-c2ccccc2)nc1C(=O)Oc1cc(C(F)(F)F)nn1-c1ccccc1	none
O=C(NC1CCCC1)c1ccc(S(=O)(=O)N2CCOCC2)cc1	MEKK3 PB1 HTS 131 | MEKK2wt confirm inactive | MEKK2mut confirm inactive | MEKK3 confirm inactive
COc1ccc(S(=O)(=O)N2CCC(n3cnc4cc(C(F)(F)F)ccc43)CC2)cc1	MEKK3 PB1 HTS 126 | MEKK2wt confirm inactive | MEKK2mut confirm inactive | MEKK3 confirm inactive
COc1cccc(NC(=O)CN(C)C(=O)C(C)Sc2ccccc2)c1 (centres undefined)	none (no result: MEKK2mut PB1 HTS, MEKK2 WT-MEK5, PREPL inh, MEKK3 PB1 HTS)
CCOc1ccc2[nH]c3c(c2c1)CNCC3	MEKK2 WT-MEK5 158.0 | MEKK2wt confirm inactive | MEKK2mut confirm inactive | MEKK3 confirm inactive
COc1ccc2c3c([nH]c2c1)C(C)N(CCC(=O)NN)CC3 (centres undefined)	MEKK2 WT-MEK5 140 (no result: PREPL inh) | MEKK2wt confirm inactive | MEKK2mut confirm inactive | MEKK3 confirm inactive
CCCCNC(=O)c1ccc2c(c1)C(=O)N(Cc1ccncc1)C2=O	none (no result: PREPL inh)
COc1ccc(NC2CC(=O)N(c3ccc(C(=O)O)cc3)C2=O)cc1 (centres undefined)	MEKK3 PB1 HTS 130.0 | MEKK2wt confirm inactive | MEKK2mut confirm inactive | MEKK3 confirm inactive
O=C(/C=C/c1ccccc1)C1=C(O)C(=O)N(CCO)C1c1ccc2c(c1)OCO2 (centres undefined)	none
COc1ccc(OCC(O)CNCCOc2ccccc2OC)c(C(C)(C)C)c1 (centres undefined)	MEKK2mut PB1 HTS 25.0, MEKK2 WT-MEK5 147.0 | MEKK2wt confirm inactive | MEKK2mut confirm inactive | MEKK3 confirm inactive
CCc1ccc2nc(N(CCCN(C)C)C(=O)c3ccc(S(=O)(=O)N(C)C4CCCCC4)cc3)sc2c1	MEKK2mut PB1 HTS 51, MEKK2 WT-MEK5 210, UBC13 inh 48, Apaf1 inhib 54 | MEKK2wt confirm inactive | MEKK2mut confirm inactive | MEKK3 confirm inactive
CN(CC(O)COc1ccccc1F)C1CCCCC1 (centres undefined)	none
COc1ccc(/C=C/C(=O)N2CCN(S(=O)(=O)c3ccccc3Br)CC2)cc1OC	none (no result: MEKK2mut PB1 HTS, MEKK2 WT-MEK5, MEKK3 PB1 HTS)
CCC(NC(=S)NCc1ccc(F)cc1)c1ccccc1 (centres undefined)	none
CCOC(=O)COn1c(=O)c(-c2cccs2)[n+]([O-])c2ccccc21	MEKK2 WT-MEK5 26.0[inhibitor], MEKK3 PB1 HTS 15.0[inhibitor] | MEKK2wt confirm inactive | MEKK2mut confirm inactive | MEKK3 confirm inactive
CCOc1ccccc1C(=O)N[C@H](C(=O)Nc1nc2c(s1)CCCC2)C(C)C	MEKK3 PB1 HTS 137.0 | MEKK2wt confirm inactive | MEKK2mut confirm inactive | MEKK3 confirm inactive
CC(C)CCN(C(=O)c1ccc(Br)cc1)c1c(N)n(Cc2ccccc2)c(=O)[nH]c1=O	none (no result: MEKK2mut PB1 HTS, MEKK2 WT-MEK5, MEKK3 PB1 HTS)
O=C(Cn1cnc([N+](=O)[O-])n1)N/N=C/c1ccccc1O	none
O=C(NC12CC3CC(CC(C3)C1)C2)C1CC(=O)N(c2ccccc2)C1 (centres undefined)	MEKK2mut PB1 HTS 25.0 | MEKK2wt confirm inactive | MEKK2mut confirm inactive | MEKK3 confirm inactive
CSc1ccc(/C=N\NC(=O)CNc2ccc(C)cc2)cc1	none
O=C(NC1(C(F)(F)F)NC(=O)N(Cc2ccccc2)C1=O)c1cccnc1 (centres undefined)	none
CCc1ccc(NC(=O)CO/N=C(\C)c2cc3ccccc3o2)cc1	MEKK3 PB1 HTS 136 | MEKK2wt confirm inactive | MEKK2mut confirm inactive | MEKK3 confirm inactive
CSc1ccccc1NC(=O)CO/N=C(\C)c1cc2ccccc2o1	none
CN(C)CCNC(=O)C(=O)c1c(-c2ccccc2)cc2ccccn12	none
N#Cc1cccc(S(=O)(=O)NNC(=O)C23CC4CC(CC(C4)C2)C3)c1	none (no result: MEKK2mut PB1 HTS, MEKK2 WT-MEK5, MEKK3 PB1 HTS)
O=C(CSc1nc2ccccc2[nH]1)Nc1nc(-c2ccc(Br)cc2)cs1	MEKK3 PB1 HTS 173 | MEKK2wt confirm inactive | MEKK2mut confirm inactive | MEKK3 confirm inactive
COc1ccc2ccc(O)c(CN(C)CC(=O)Nc3ccccc3C(F)(F)F)c2c1	none
CCc1ccc2c(c1)c1nnc(NN)nc1n2CC	MEKK3 PB1 HTS 164 | MEKK2wt confirm inactive | MEKK2mut confirm inactive | MEKK3 confirm inactive
CN1CCN(c2ccccc2NC(=O)c2cccc(OCc3ccccc3)c2)CC1	MEKK2 WT-MEK5 137 | MEKK2wt confirm inactive | MEKK2mut confirm inactive | MEKK3 confirm inactive
CCOC(=O)c1c(C)[nH]c(C)c1S(=O)(=O)NCCN1CCN(c2ccccc2F)CC1	none
COc1ccc(-c2csc(NC(=O)CN3C(=O)CCC3=O)n2)c(OC)c1	MEKK3 PB1 HTS 142 | MEKK2wt confirm inactive | MEKK2mut confirm inactive | MEKK3 confirm inactive
Cc1nc2c3cc(F)ccc3n(Cc3ccccc3)c2s1	MEKK3 PB1 HTS 155 | MEKK2wt confirm inactive | MEKK2mut confirm inactive | MEKK3 confirm inactive
COc1ccc2c(c1)-c1c(ssc1=S)C(C)(C)N2S(=O)(=O)c1ccc(C)cc1	MEKK3 PB1 HTS 129 | MEKK2wt confirm inactive | MEKK2mut confirm inactive | MEKK3 confirm inactive
Cc1cc(NC(=O)COC(=O)c2cc(S(=O)(=O)N(C)C)ccc2Cl)no1	none (no result: MEKK2mut PB1 HTS, MEKK2 WT-MEK5, MEKK3 PB1 HTS)
N=C1C=CC=C2C1=NC1(CCCCC1)N2O	MEKK2 WT-MEK5 2.0[inhibitor], MEKK3 PB1 HTS 2.0[inhibitor] | MEKK2wt confirm inactive | MEKK2mut confirm inactive | MEKK3 confirm inactive
c1nc(NCCN2CCOCC2)c2sc3nc(N4CCOCC4)c4c(c3c2n1)CCC4	none (no result: UBC13 inh, Apaf1 inhib)
O=C(Cn1cnc([N+](=O)[O-])c1)Nc1ccccc1C(F)(F)F	none
O=C(CSc1cccc(C(F)(F)F)c1)NC(=O)c1ccccc1	MEKK3 PB1 HTS 146.0 | MEKK2wt confirm inactive | MEKK2mut confirm inactive | MEKK3 confirm inactive
C=CCN(c1ccccc1)S(=O)(=O)c1cccc(C(=O)NCc2ccco2)c1	none (no result: MEKK2mut PB1 HTS, MEKK2 WT-MEK5, MEKK3 PB1 HTS)
CCOC(=O)COc1c(Br)cc(C2NC(=O)NC(C)=C2C(C)=O)cc1OC (centres undefined)	MEKK3 PB1 HTS 131.0 | MEKK2wt confirm inactive | MEKK2mut confirm inactive | MEKK3 confirm inactive
